The values below come from ChEMBL document CHEMBL1122852, “Imidazo[1,5-d][1,2,4]triazines as potential antiasthma agents” (J Med Chem, 1985).

Structures are written as SMILES. Calls of active or inactive are those of the source. The rule behind the calls is not given here. Some results are limits rather than exact numbers.

The first experiment is filed under the species Homo sapiens. Description: Inhibitory activity against histamine release from antigen-challenged, sensitized human basophils. Format: functional. The settings on record: Homo sapiens. A digest of the protocol:
(§1)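 Histamine release was induced by antigen challenge of sensitized human basophils in vitro. Compounds were first screened at a single concentration. Those reducing release by more than 50% went on to concentration-response testing to estimate IC50. Values are given with standard error and number of experiments.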
The term IC50 denotes the concentration at which inhibition is half-maximal. For `CCCc1nc(C)c2c(CC)nnc(O)n12`, the half-inhibitory concentration (IC50) came to 15.6 µM.

As for `CCCc1nnc(O)n2c(CCC)nc(C)c12`, the IC50 worked out at 16 µM.

As to `CCCc1nc(C)c2c(C)nnc(O)n12`, the IC50 was determined as 14 µM.

Turning to `C=CCSc1nncc2c(CC)ncn12`, the 50% inhibitory concentration (IC50) is more than 48 µM.

Regarding `CSc1nnc(-c2ccccc2)c2c(C)nc(C(C)C)n12`, the IC50 was more than 48 µM.

Consider `COCc1ncc2cnnc(NCCN(C)C)n12`, for which the 50% inhibitory concentration (IC50) was more than 48 µM.

Take `CSc1nncc2c(C(C)C)ncn12`: the IC50 was more than 48 µM.

As for `CCCc1nc(C)c2cnnc(NCCN(C)C)n12`, the IC50 is more than 48 µM.

Consider `CCc1nc(C)c2cnnc(O)n12`, for which the half-inhibitory concentration (IC50) was more than 48 µM.

For `CCCc1nc(C)c2c(C(C)C)nnc(SC)n12`, the IC50 is more than 48 µM.

Take `Cn1c(=O)c2nc[nH]c2n(C)c1=O.O` [THEOPHYLLINE]: the concentration for half-maximal inhibition (IC50) turned out to be 335 µM.

`CCc1nnc(O)n2c(CC)nc(C)c12`: the IC50 came out at 24 µM.

For the compound `C=CCn1ncc2c(C)nc(CCC)n2c1=O`, the IC50 is 40 µM.

For `Cc1ncn2c(Nc3cccs3)nncc12`, the half-maximal inhibitory concentration (IC50) is more than 48 µM.

In the case of `CCCc1nc(C)c2cnn(CC(=O)OCC)c(=O)n12`, the IC50 was more than 48 µM.

In the case of `C=CCn1ncc2c(C)nc(C(C)C)n2c1=O`, the 50% inhibitory concentration (IC50) was more than 48 µM.

As to `c1ncn2c(NC34CC5CC(CC(C5)C3)C4)nncc12`, the concentration for half-maximal inhibition (IC50) was more than 48 µM.

`CCCc1nc(C)c2cnn(CC)c(=O)n12`: the IC50 is more than 48 µM.

Consider `CCCc1nc(Br)c2cnnc(O)n12`, for which the half-maximal inhibitory concentration (IC50) is more than 48 µM.

Turning to `C=CCn1ncc2c(CC)ncn2c1=S`, the concentration for half-maximal inhibition (IC50) was more than 48 µM.

For `CSc1nncc2c(C)nc(C)n12`, the 50% inhibitory concentration (IC50) is more than 48 µM.

Take `c1ncn2c(N3CCCCC3)nncc12`: the 50% inhibitory concentration (IC50) is more than 48 µM.

As to `C=CCn1nc(CCC)c2c(C)nc(CCC)n2c1=O`, the IC50 was determined as 29 µM.

Consider `C=CCSc1nncc2c(C)nc(C)n12`, for which the IC50 turned out to be 59 µM.

Turning to `Cc1nc(C(C)(C)C)n2c(O)nncc12`, the IC50 was determined as 31 µM.

Take `CSc1nncc2cnc(C)n12`: the IC50 is more than 48 µM.

Turning to `O=C(CSc1nncc2cncn12)c1ccccc1`, the IC50 is more than 48 µM.

Turning to `CCCc1nc(C)c2c(C)nn(CC(O)CO)c(=O)n12` (stereo not given), the IC50 is more than 48 µM.

Take `CCCc1nnc(SC)n2c(CCC)nc(C)c12`: the IC50 is more than 48 µM.

`Cc1ncn2c(N(C)C)nncc12`: the IC50 was more than 48 µM.

On to `C(=C\CSc1nncc2cncn12)/CSc1nncc2cncn12`, for which the IC50 was more than 48 µM.

For the compound `CCOC(=O)Cn1ncc2c(C)ncn2c1=O`, the IC50 is more than 48 µM.

In the case of `O/C(=C/c1nncc2cncn12)c1ccccc1`, the IC50 is 38 µM.

Consider `Cc1ncn2c(NCc3ccco3)nncc12`, for which the IC50 is more than 48 µM.

As for `CCCc1nc(C)n2c(O)nncc12`, the IC50 was more than 48 µM.

Regarding `CCCc1nc(Br)c2c(Br)nnc(O)n12`, the IC50 came to 48 µM.

In the case of `CCc1nc(C)c2cnnc(S)n12`, the IC50 is more than 48 µM.

Take `CCc1nnc(S)n2c(C(C)CC)nc(C)c12` (stereo not given): the concentration for half-maximal inhibition (IC50) was more than 48 µM.

Turning to `Oc1nncc2cnc(-c3ccccc3)n12`, the IC50 is more than 48 µM.

As to `CCCc1nc(C)c2cnnc(SCC(=O)OCC)n12`, the half-maximal inhibitory concentration (IC50) was more than 48 µM.

Take `CCc1nc(C)c2c(-c3ccccc3)nnc(SC)n12`: the half-maximal inhibitory concentration (IC50) was more than 48 µM.

Turning to `Cc1nc(Cc2ccccc2)n2c(O)nncc12`, the 50% inhibitory concentration (IC50) is more than 48 µM.

On to `C=CCn1ncc2cnc(Cc3ccccc3)n2c1=O`, for which the IC50 is more than 48 µM.

Regarding `C=CCn1ncc2c(Br)nc(CCC)n2c1=O`, the IC50 is more than 48 µM.

Regarding `CCCc1ncc2c(C)nnc(SC)n12`, the 50% inhibitory concentration (IC50) was more than 48 µM.

Regarding `CCCc1ncn2c(O)nncc12`, the IC50 is more than 48 µM.

In the case of `C=CCn1ncc2c(C)nc(CC)n2c1=O`, the IC50 is more than 48 µM.

As for `CCCc1ncc2cnnc(S)n12`, the IC50 is more than 48 µM.

Regarding `CCCc1nc(C)c2c(C)nnc(SC)n12`, the 50% inhibitory concentration (IC50) was more than 48 µM.

For the compound `CCCc1nc(C)c2c(C(C)C)nnc(S)n12`, the IC50 is more than 48 µM.

With `C=CCSc1nncc2cnc(C)n12`, the half-inhibitory concentration (IC50) was found to be 61 µM.

`CC(C)CCSc1nncc2cncn12`: the concentration for half-maximal inhibition (IC50) came to 9 µM.

Regarding `CCn1ncc2c(C)nc(C(C)C)n2c1=O`, the IC50 was more than 48 µM.

As to `Sc1nncc2cncn12`, the IC50 is more than 48 µM.

The species entered for the next experiment is Homo sapiens. Description: Inhibitory activity against histamine release from antigen-challenged, sensitized human basophils; Fluorescent compound, obscuring the histamine assay. The experiment is classed as functional.
Conditions: not given
The procedure, abridged: as §1
`Cc1nnc(O)n2c(C)nc(C)c12`: the IC50 result is given as “Fluoroescent compound, obscuring the histamine assay”.

The next experiment deals with Cavia porcellus. Briefly: Compound was evaluated in the guinea pig anaphylaxis test for in vivo activity; Inactive, treated 12/19, control 16/20.
Conditions: not given
The experiment is classed as functional, organism-based.
For `Cn1c(=O)c2[nH]cnc2n(C)c1=O`, the result was inactive.

The species named for the next experiment is Mus musculus. Description: Effective dose in mouse PCA test. Format: functional.
Conditions: not given
A digest of the protocol:
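Female CFW mice were passively sensitized with 50 µL of diluted homologous IgE-containing serum iv. Two days later compound was given po, 1 h before iv ovalbumin antigen plus Evans Blue dye. Mice were killed after 20 min, and each lesion area was scored as the product of two normal diameters.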
Broadly, the ED50 is the dose that gives a 50% effect, or the effect in half of the subjects. Higher therefore signals a need for a large dose. Compound `CCCc1nc(C)c2c(CC)nnc(O)n12` gave an ED50 of 146 mg/kg.

Take `CCCc1nnc(O)n2c(CCC)nc(C)c12`: the ED50 was 114 mg/kg.

In turn, `CCCc1nc(C)c2c(C)nnc(O)n12` had an ED50 of 109 mg/kg.

Consider `Cn1c(=O)c2nc[nH]c2n(C)c1=O.O` [THEOPHYLLINE], for which the ED50 is 140 mg/kg.
